Active and inactive are the calls of the source. The calls are words filed in the database; no cut-off is given here.
What was measured:
[1] = molecular target: T1, Free fatty acid receptor 1 (Homo sapiens, UniProt O14842); assay: Agonist activity at human FFA1 receptor expressed in CHO cells assessed as Ca2+ influx at 100 nM by FLIPR assay; type: functional, cell-based
Outline: (§1)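 Human FFA1 stably expressed in CHO cells, seeded at 15K/well and grown 16 h at 37 °C, 5% CO2. Cells loaded 1 h at 37 °C with Fluo 4-AM (2.5 µg/mL), 2.5 mmol/L probenecid and 0.1% fatty acid-free BSA. Single screening concentration as listed. Ca2+ flux read on FLIPR Tetra and expressed as % of the 10 µM γ-linolenic acid response after vehicle subtraction. Mean of three independent experiments.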

[2] = molecular target: T1, Free fatty acid receptor 1; assay: Agonist activity at human FFA1 receptor expressed in CHO cells assessed as Ca2+ influx by FLIPR assay; type: functional, cell-based
Outline: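 Ca2+ flux assay in CHO cells stably expressing human FFA1: seeded at 15K/well and grown 16 h, then Fluo 4-AM loaded 1 h at 37 °C with probenecid and fatty acid-free BSA. Compounds tested at various concentrations. Response normalized to vehicle (0%) and 10 µM γ-linolenic acid (100%). EC50 from concentration–response fitting, mean of three determinations.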

Mus musculus [3] = assay: Antidiabetic activity in overnight fasted ICR mouse assessed as decrease in blood glucose level at 20 mg/kg, po administered 30 mins prior to glucose challenge measured after 15 to 120 mins by OGTT method; type: functional, organism-based
Outline: (§2)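 Male ICR mice, 10 weeks old, 18-22 g, fasted overnight (12 h), n = 6 per group. Single oral dose in 0.5% CMC-Na vehicle (10 mL/kg), […] for the reference compound (20 mg/kg) and for the test compounds. Oral glucose load (30%, 3 g/kg) given 30 min later. Tail blood glucose measured by test strip at -30, 0, 15, 30, 45, 60 and 120 min. AUC0-2h also derived. Mean ± SEM.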

Mus musculus [4] = assay: Antihyperglycemic activity in overnight fasted STZ-induced type 2 dibetic C57BL/6 mouse assessed as decrease in blood glucose level at 20 mg/kg, po administered 30 mins prior to glucose challenge measured after 15 to 120 mins by OGTT method; type: functional, organism-based
Outline: (§3)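 Male C57BL/6 mice fed a 45%-fat diet for 4 weeks, given STZ i.p. (80 mg/kg), then high-fat diet for 4 more weeks. Fasting glucose of 11.1 mmol/L or higher taken as diabetic. After a 12 h fast, n = 6 per group, with a normal-mouse control group. Oral dose in 0.5% CMC-Na, then oral glucose (20%, 2 g/kg) 30 min later. Strip glucose at -30 to 120 min.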

Mus musculus [5] = assay: Hepatotoxicity in ICR mouse assessed as alanine aminotransferase levels in serum at 20 mg/kg qd administered through oral gavage for 30 days (reference value: 35 +/- 4.3 IU/L); type: toxicity, organism-based; settings: in vivo, 720 h
Mus musculus [6] = assay: Hepatotoxicity in ICR mouse assessed as total bilirubin levels in serum at 20 mg/kg qd administered through oral gavage for 30 days (reference value: 4.1 +/- 0.4 IU/L); type: toxicity, organism-based; settings: in vivo, 720 h
Mus musculus [7] = assay: Hepatotoxicity in ICR mouse assessed as aspartate aminotransferase levels in serum at 20 mg/kg qd administered through oral gavage for 30 days (reference value: 133.1 +/- 13.1 IU/L); type: toxicity, organism-based; settings: in vivo, 720 h
Mus musculus [8] = assay: Antidiabetic activity in overnight fasted ICR mouse assessed as decrease in blood glucose level at […], po administered 30 mins prior to glucose challenge measured after 15 to 120 mins by OGTT method; type: functional, organism-based; settings: 38 umol/kg; outline: as §2
Mus musculus [9] = assay: Antidiabetic activity in overnight fasted ICR mouse assessed as decrease in plasma glucose AUC at […], po administered 30 mins prior to glucose challenge measured after 15 to 120 mins by OGTT method; type: functional, organism-based; outline: as §2
[10] = molecular target: T1, Free fatty acid receptor 1; assay: Agonist activity at human FFA1 receptor expressed in CHO cells assessed as Ca2+ influx at 300 nM by FLIPR assay; type: functional, cell-based; outline: as §1
Mus musculus [11] = assay: Toxicity in overnight fasted ICR mouse assessed as hypoglycemic effect at 15 mg/kg, po after 30 to 120 mins […]; type: organism-based; settings: in vivo
Outline: (§4)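 Fasting hypoglycemia test without a glucose load: male ICR mice, 10 weeks old, fasted overnight, 3 groups of n = 6. Single oral dose of 60 mg/kg test compound, 15 mg/kg glibenclamide or 0.5% CMC-Na vehicle. Tail-vein blood glucose measured by test strip at 0, 30, 60, 90, 120 and 180 min. Mean ± SEM.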

Mus musculus [12] = assay: Hepatotoxicity in ICR mouse assessed as alanine aminotransferase levels in serum at 30 mg/kg qd administered through oral gavage for 30 days (reference value: 35 +/- 4.3 IU/L); type: toxicity, organism-based; settings: in vivo, 720 h
Mus musculus [13] = assay: Antidiabetic activity in overnight fasted ICR mouse assessed as decrease in blood glucose level at 60 mg/kg, po administered 30 mins prior to glucose challenge measured after 60 mins by OGTT method; type: functional, organism-based
Outline: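 Dose–response OGTT in male ICR mice, 10 weeks old, fasted 12 h, 5 groups of n = 6. Oral doses of 10, 30 or 60 mg/kg, or reference at 20 mg/kg, in 0.5% CMC-Na. Glucose (30%, 3 g/kg) given orally 30 min after dosing. Tail-blood glucose read by test strip at -30, 0, 15, 30, 45, 60 and 120 min. Mean ± SEM.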

Mus musculus [14] = assay: Hepatotoxicity in ICR mouse assessed as aspartate aminotransferase levels in serum at 30 mg/kg qd administered through oral gavage for 30 days (reference value: 133.1 +/- 13.1 IU/L); type: toxicity, organism-based; settings: in vivo, 720 h
Mus musculus [15] = assay: Toxicity in overnight fasted ICR mouse assessed as hypoglycemic effect at 60 mg/kg, po after 30 to 120 mins […]; type: organism-based; settings: in vivo; outline: as §4
Mus musculus [16] = assay: Antidiabetic activity in overnight fasted po dosed ICR mouse assessed as decrease in blood glucose level administered 30 mins prior to glucose challenge measured after 15 to 120 mins by OGTT method; type: functional, organism-based; outline: as §2
Mus musculus [17] = assay: Antihyperglycemic activity in overnight fasted STZ-induced type 2 dibetic C57BL/6 mouse assessed as decrease in blood glucose level at 30 mg/kg, po administered 30 mins prior to glucose challenge measured after 15 to 120 mins by OGTT method; type: functional, organism-based; outline: as §3
Mus musculus [18] = assay: Hepatotoxicity in ICR mouse assessed as total bilirubin levels in serum at 30 mg/kg qd administered through oral gavage for 30 days (reference value: 4.1 +/- 0.4 IU/L); type: toxicity, organism-based; settings: in vivo, 720 h

T1 sequence (O14842 whole entry): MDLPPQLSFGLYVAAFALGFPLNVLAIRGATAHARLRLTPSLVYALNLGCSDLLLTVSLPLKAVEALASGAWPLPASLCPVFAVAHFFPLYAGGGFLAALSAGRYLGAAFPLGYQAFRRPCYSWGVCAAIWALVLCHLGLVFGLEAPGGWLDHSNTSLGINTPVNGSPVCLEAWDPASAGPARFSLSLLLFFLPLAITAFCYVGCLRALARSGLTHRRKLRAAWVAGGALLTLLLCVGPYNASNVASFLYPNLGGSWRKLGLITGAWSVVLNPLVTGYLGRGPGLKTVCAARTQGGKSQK

| Activity [1] | Activity [10] | Structure (SMILES) | further results |
| --- | --- | --- | --- |
| 46.8% | – | COc1ccc(-c2nc(C)c(COc3ccc4c(c3)OCC4CC(=O)O)s2)cc1 (stereo not drawn) | EC50 [2]: 123 nM |
| 35.7% | – | Cc1nc(-c2cccc(C(F)(F)F)c2)sc1COc1ccc2c(c1)OCC2CC(=O)O (stereo not drawn) | – |
| 56.9% | – | Cc1nc(-c2cccc(F)c2)sc1COc1ccc2c(c1)OCC2CC(=O)O (stereo not drawn) | EC50 [2]: 64.8 nM; Activity (Mus musculus [8]): Active; Activity (Mus musculus [9]): Active |
| 53.4% | – | Cc1nc(-c2ccc(Cl)cc2)sc1COc1ccc2c(c1)OCC2CC(=O)O (stereo not drawn) | EC50 [2]: 85.6 nM; Activity (Mus musculus [8]): Active; Activity (Mus musculus [9]): Active |
| 7.15% | 21.2% | Cc1nc(-c2ccccc2)oc1COc1ccc2c(c1)OCC2CC(=O)O (stereo not drawn) | – |
| 0.98% | 1.23% | Cc1cc(COc2ccc3c(c2)OCC3CC(=O)O)nn1-c1ccccc1 (stereo not drawn) | – |
| 43% | – | Cc1nc(-c2cccc(Cl)c2)sc1COc1ccc2c(c1)OCC2CC(=O)O (stereo not drawn) | EC50 [2]: 138 nM |
| 3.36% | 13.7% | O=C(O)CC1COc2cc(OCc3nnc(-c4ccccc4)s3)ccc21 (stereo not drawn) | – |
| 50.4% | – | Cc1nc(-c2ccc(C(F)(F)F)cc2)sc1COc1ccc2c(c1)OCC2CC(=O)O (stereo not drawn) | EC50 [2]: 96.7 nM |
| – | 0.89% | O=C(O)CC1COc2cc(OCc3cn(-c4ccccc4)nn3)ccc21 (stereo not drawn) | – |
| 61.6% | – | Cc1nc(-c2ccc(F)cc2)sc1COc1ccc2c(c1)OCC2CC(=O)O (stereo not drawn) | Activity (Mus musculus [12]): 37.5 IU/L; Activity (Mus musculus [13]): Active; Activity (Mus musculus [14]): 141.8 IU/L; Activity (Mus musculus [15]): Non-toxic; Activity (Mus musculus [16]): Dose-dependent effect; EC50 [2]: 48.7 nM; Activity (Mus musculus [17]): Active; Activity (Mus musculus [8]): Active; Activity (Mus musculus [18]): 4 IU/L; Activity (Mus musculus [9]): Active |
| 1.54% | 6.31% | O=C(O)CC1COc2cc(OCc3nnc(-c4ccccc4)o3)ccc21 (stereo not drawn) | – |
| 12.4% | – | Cc1nc(-c2ccccc2Cl)sc1COc1ccc2c(c1)OCC2CC(=O)O (stereo not drawn) | – |
| 8.53% | – | Cc1nc(-c2cccc3ccccc23)sc1COc1ccc2c(c1)OCC2CC(=O)O (stereo not drawn) | – |
| 25.8% | – | Cc1nc(-c2ccccc2F)sc1COc1ccc2c(c1)OCC2CC(=O)O (stereo not drawn) | – |
| 0.15% | 5.67% | O=C(O)CC1COc2cc(OCc3csc(-c4ccccc4)n3)ccc21 (stereo not drawn) | – |
| 7.76% | – | Cc1nc(-c2ccccc2C(F)(F)F)sc1COc1ccc2c(c1)OCC2CC(=O)O (stereo not drawn) | – |

The remaining lines, values behind:

| Structure (SMILES) | Activity [1] | Activity [10] | further results |
| --- | --- | --- | --- |
| Cc1cc(OCCCS(C)(=O)=O)cc(C)c1-c1cccc(COc2ccc3c(c2)OC[C@H]3CC(=O)O)c1 [FASIGLIFAM] | – | – | Activity (Mus musculus [3]): Active; Activity (Mus musculus [4]): Active; Activity (Mus musculus [5]): 48.3 IU/L; Activity (Mus musculus [6]): 4 IU/L; Activity (Mus musculus [7]): 181.1 IU/L |
| COc1cc(-c2nc(C)c(COc3ccc4c(c3)OCC4CC(=O)O)s2)cc(OC)c1OC (stereo not drawn) | 7.47% | – | – |
| Cc1ccccc1-c1nc(C)c(COc2ccc3c(c2)OCC3CC(=O)O)s1 (stereo not drawn) | 10.7% | – | – |
| O=C(O)CC1COc2cc(OCc3nc(-c4ccccc4)cs3)ccc21 (stereo not drawn) | 0.16% | 0.23% | – |
| COc1ccc(Cl)cc1C(=O)NCCc1ccc(S(=O)(=O)NC(=O)NC2CCCCC2)cc1 [GLYBURIDE] | – | – | Activity (Mus musculus [11]): Toxic |
| Cc1cccc(-c2nc(C)c(COc3ccc4c(c3)OCC4CC(=O)O)s2)c1 (stereo not drawn) | 47.2% | – | EC50 [2]: 119 nM |
| O=C(O)CC1COc2cc(OCc3ncc(-c4ccccc4)o3)ccc21 (stereo not drawn) | 2.34% | 10.2% | – |
| O=C(O)CC1COc2cc(OCc3cc(-c4ccccc4)on3)ccc21 (stereo not drawn) | 0.84% | 1.67% | – |
| Cc1nc(-c2ccc(Cl)s2)sc1COc1ccc2c(c1)OCC2CC(=O)O (stereo not drawn) | 8.34% | – | – |
| Cc1nc(-c2ccsc2)sc1COc1ccc2c(c1)OCC2CC(=O)O (stereo not drawn) | 56.5% | – | EC50 [2]: 68.5 nM; Activity (Mus musculus [8]): Active |
| Cc1ccc(-c2nc(C)c(COc3ccc4c(c3)OCC4CC(=O)O)s2)cc1 (stereo not drawn) | 54.9% | – | EC50 [2]: 73.5 nM; Activity (Mus musculus [8]): Active; Activity (Mus musculus [9]): Active |
| O=C(O)CC1COc2cc(OCc3ncc(-c4ccccc4)s3)ccc21 (stereo not drawn) | 5.26% | 19.8% | – |
| COc1cc(OC)cc(-c2nc(C)c(COc3ccc4c(c3)OCC4CC(=O)O)s2)c1 (stereo not drawn) | 17.5% | – | – |
| Cc1nc(-c2cc3ccccc3o2)sc1COc1ccc2c(c1)OCC2CC(=O)O (stereo not drawn) | 14.8% | – | – |
| Cc1nc(-c2ccccc2)sc1COc1ccc2c(c1)OCC2CC(=O)O (stereo not drawn) | 54.8% | 67.4% | Activity (Mus musculus [8]): Active |
| Cc1nc(-c2cccs2)sc1COc1ccc2c(c1)OCC2CC(=O)O (stereo not drawn) | 35.1% | – | – |

Source: ChEMBL document CHEMBL3779858, “Design, synthesis and Structure-activity relationship studies of new thiazole-based free fatty acid receptor 1 agonists for the treatment of type 2 diabetes” (Eur J Med Chem, 2016)
